# Experimental data from ChEMBL document CHEMBL3102739, “Synthesis and antiproliferative activity of conformationally restricted 1,2,3-triazole analogues of combretastatins in the sea urchin embryo model and against human cancer cell lines” (Bioorg Med Chem, 2014).
# pEC50: −log10 of the molar value. Active and inactive are the calls of the source. The rule behind the calls is not given here.
# Tests used:
# [1] = Cytotoxicity against human Jurkat/A4 cells assessed as cell death at 1 uM after 48 hrs by trypan blue exclusion assay relative to control; assay type: functional
# Summary of the method: (§1)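 Compound added to exponentially growing Jurkat or Jurkat/A4 cells in RPMI-1640 with 10% FCS at 37 °C. Viable cells counted directly by trypan blue exclusion after 48 h. EC50 taken by linear interpolation of survival data. Mean±SD from three independent experiments.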
# Jurkat [2] = assay: Cytotoxicity against human Jurkat cells assessed as cell viability after 48 hrs by trypan blue exclusion assay; assay type: functional, cell-based; summary of the method: as §1
# [3] = Induction of apoptosis in human Jurkat/A4 cells assessed as active caspase 3 expression at 150 nM after 48 hrs by FITC-conjugated flow cytometric analysis (reference value: 1.1%); assay type: functional
# Summary of the method: (§2)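 Jurkat or Jurkat/A4 cells treated, then permeabilized per the manufacturer's protocol and stained with FITC-conjugated monoclonal antibody to active caspase-3. Percentage of positive cells (M1 gate) measured by flow cytometry. Untreated cells served as controls.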
# [4] = Induction of apoptosis in human Jurkat/A4 cells assessed as active caspase 3 expression at 150 nM after 24 hrs by FITC-conjugated flow cytometric analysis (reference value: 1.1%); assay type: functional; summary of the method: as §2
# Jurkat [5] = assay: Induction of apoptosis in human Jurkat cells assessed as active caspase 3 expression at 15 nM after 48 hrs by FITC-conjugated flow cytometric analysis (reference value: 3.3%); assay type: functional; summary of the method: as §2
# Jurkat [6] = assay: Induction of apoptosis in human Jurkat cells assessed as active caspase 3 expression at 15 nM after 24 hrs by FITC-conjugated flow cytometric analysis (reference value: 3.3%); assay type: functional; summary of the method: as §2
# Jurkat [7] = assay: Induction of apoptosis in human Jurkat cells assessed as active caspase 3 expression at 15 nM by FITC-conjugated flow cytometric analysis; assay type: functional, cell-based; details: TDE = time-dependent effect; summary of the method: as §2
# Jurkat/A4 [8] = assay: Induction of apoptosis in human Jurkat/A4 cells assessed as Bcl-2 expression at 150 nM after 24 to 48 hrs Western blotting analysis; assay type: functional, cell-based
# Summary of the method: (§3)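 Treatment 24 or 48 h (Jurkat 15 nM, Jurkat/A4 150 nM for CA4P). Cells washed in ice-cold PBS and lysed 30 min at 4 °C in 20 mM Tris-HCl pH 7.4, 1% Triton X-100, 150 mM NaCl with protease inhibitors. Equal protein run on 12% SDS-PAGE and blotted to PVDF. Probed with monoclonal antibodies to caspase-9, caspase-2, Bcl-2 or XIAP for 2 h at room temperature, then HRP anti-mouse and ECL. β-actin used as loading control.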
# Jurkat [9] = assay: Induction of apoptosis in human Jurkat cells assessed as Bcl-2 expression at 15 nM after 24 to 48 hrs Western blotting analysis; assay type: functional, cell-based; summary of the method: as §3
# Jurkat/A4 [10] = assay: Induction of apoptosis in human Jurkat/A4 cells assessed as reduction of XIAP expression at 150 nM after 24 hrs Western blotting analysis; assay type: functional, cell-based; summary of the method: as §3
# Jurkat [11] = assay: Induction of apoptosis in human Jurkat cells assessed as reduction of XIAP expression at 15 nM after 24 hrs Western blotting analysis; assay type: functional, cell-based; summary of the method: as §3
# Jurkat/A4 [12] = assay: Induction of apoptosis in human Jurkat/A4 cells assessed as caspase 2 activation at 150 nM after 24 to 48 hrs by Western blotting analysis; assay type: functional, cell-based; summary of the method: as §3
# Jurkat/A4 [13] = assay: Induction of apoptosis in human Jurkat/A4 cells assessed as caspase 9 activation at 150 nM after 24 to 48 hrs by Western blotting analysis; assay type: functional, cell-based; summary of the method: as §3
# Jurkat [14] = assay: Induction of apoptosis in human Jurkat cells assessed as caspase 2 activation at 15 nM after 24 to 48 hrs by Western blotting analysis; assay type: functional, cell-based; summary of the method: as §3
# Jurkat [15] = assay: Induction of apoptosis in human Jurkat cells assessed as caspase 9 activation at 15 nM after 48 hrs by Western blotting analysis; assay type: functional, cell-based; summary of the method: as §3
# [16] = Cell cycle arrest in human Jurkat/A4 cells assessed as accumulation at sub-G1 phase at 150 nM after 48 hrs by propidium iodide staining-based flow cytometric analysis (reference value: 17.1%); assay type: functional
# Jurkat/A4 [17] = assay: Induction of apoptosis in human Jurkat/A4 cells assessed as micronuclei formation after 48 hrs by May-Grunwald-Giemsa staining-based microscopic analysis; assay type: functional, cell-based
# Summary of the method: (§4)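 Jurkat or Jurkat/A4 cells treated 48 h, with untreated cells as control. Cells cytospun, stained by May–Grünwald–Giemsa and examined by light microscopy with a 100× objective for micronuclei, membrane-enclosed fragments with unequally segregated chromosomes, and condensed nuclei.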
# Jurkat/A4 [18] = assay: Induction of apoptosis in human Jurkat/A4 cells assessed as small cell fragments with unequally segregated chromosomes enclosed by cell membrane after 48 hrs by May-Grunwald-Giemsa staining-based microscopic analysis; assay type: functional; summary of the method: as §4
# Jurkat [19] = assay: Induction of apoptosis in human Jurkat cells assessed as small cell fragments with unequally segregated chromosomes enclosed by cell membrane after 48 hrs by May-Grunwald-Giemsa staining-based microscopic analysis; assay type: functional; summary of the method: as §4
# Jurkat [20] = assay: Induction of apoptosis in human Jurkat cells assessed as micronuclei formation after 48 hrs by May-Grunwald-Giemsa staining-based microscopic analysis; assay type: functional, cell-based; summary of the method: as §4
# Jurkat [21] = assay: Cell cycle arrest in human Jurkat cells assessed as accumulation at sub-G1 phase at 15 nM after 48 hrs by propidium iodide staining-based flow cytometric analysis (reference value: 12.2%); assay type: functional
# [22] = Cell cycle arrest in human Jurkat/A4 cells assessed as decrease in accumulation at G0/G1 phase at 150 nM after 24 hrs by propidium iodide staining-based flow cytometric analysis; assay type: functional
# [23] = Cell cycle arrest in human Jurkat/A4 cells assessed as increase in accumulation at G2/M phase at 150 nM after 24 hrs by propidium iodide staining-based flow cytometric analysis; assay type: functional
# Jurkat [24] = assay: Cell cycle arrest in human Jurkat cells assessed as decrease in accumulation at G0/G1 phase at 15 nM after 24 hrs by propidium iodide staining-based flow cytometric analysis; assay type: functional
# Jurkat [25] = assay: Cell cycle arrest in human Jurkat cells assessed as increase in accumulation at G2/M phase at 15 nM after 24 hrs by propidium iodide staining-based flow cytometric analysis; assay type: functional
smiles,measurement,setting,value
COc1ccc(/C=C\c2cc(OC)c(OC)c(OC)c2)cc1OP(=O)([O-])[O-].[Na+].[Na+] [FOSBRETABULIN DISODIUM],Activity,[1],<20%
same,pEC50,Jurkat [2],7.82
same,Activity,[3],1.6%
same,Activity,[4],2.2%
same,Activity,Jurkat [5],31.6%
same,Activity,Jurkat [6],15%
same,Activity,Jurkat [7],tde
same,Activity,Jurkat/A4 [8],inactive
same,Activity,Jurkat [9],inactive
same,Activity,Jurkat/A4 [10],inactive
same,Activity,Jurkat [11],Active
same,Activity,Jurkat/A4 [12],inactive
same,Activity,Jurkat/A4 [13],inactive
same,Activity,Jurkat [14],Active
same,Activity,Jurkat [15],Active
same,Activity,[16],24.3%
same,Activity,Jurkat/A4 [17],Active
same,Activity,Jurkat/A4 [18],Active
same,Activity,Jurkat [19],Active
same,Activity,Jurkat [20],Active
same,Activity,Jurkat [21],39.5%
same,Activity,[22],Active
same,Activity,[23],Active
same,Activity,Jurkat [24],Active
same,Activity,Jurkat [25],Active
